Data set [1] is described as follows: Half life in Sprague-Dawley rat liver microsomes in presence of NADPH regenerating system by HPLC method. The class given is ADME. The essentials:
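Compound incubated with rat liver microsomes at 37 °C in buffer containing an NADPH regenerating system, sampled over time up to 3 h. Remaining parent compound was measured by HPLC and half-life derived.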

Data set [2] relates to A549. The experiment in a line: Disruption of mitochondrial membrane potential in human A549 cells assessed as green fluorescence intensity at 1 nM after 24 hrs by JC1 staining-based flow cytometric method (reference value: 0.02%). The class given is functional.
Data set [3] in a line: Cytotoxicity against human HCT8/VCT cells assessed as growth inhibition after 48 hrs by MTT assay. The class given is functional, cell-based. The essentials:
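Drug-resistant lines were tested by a 48 h MTT viability assay. IC50 was derived from dose-response curves and reported as mean ± SE of at least three independent experiments.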

In data set [4] the test system is A549. The data set can be described thus: Induction of apoptosis in human A549 cells assessed as necrotic cells at 10 nM after 48 hrs by annexin V-FITC/propidium iodide staining-based flow cytometric method (reference value: 0.01%). The class given is functional.
Data set [5] in a line: Selectivity ratio of IC50 for HLF to IC50 for human A549 cells. The class given is ADME, cell-based. Particulars: HLF versus A549 cells, read-out: Ratio IC50. A digest of the protocol:
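Selectivity ratio = IC50 in normal cells / IC50 in A549; IC50 values mean ± SE from dose-response curves of at least three independent experiments. HUVECs kept quiescent in endothelial cell medium with 0.5% fetal calf serum, no growth factor.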

Data set [6] deals with A549. The data set can be described thus: Cytotoxicity against human A549 cells assessed as cell viability after 48 hrs by MTT assay. The class given is functional, cell-based. Particulars: A549, 48 h. A digest of the protocol: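 Cancer cell lines treated with compound for 48 h, and viability read by MTT assay. IC50 given as mean ± SD from at least three independent experiments.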

The subject of data set [7] is A549. The experiment in a line: Induction of apoptosis in human A549 cells assessed as late apoptotic cells at 3 nM after 48 hrs by annexin V-FITC/propidium iodide staining-based flow cytometric method (reference value: 0.01%). The class given is functional.
Data set [8] has as its system A2780. The experiment in a line: Resistance index, ratio of IC50 for human A2780/TAX cells to IC50 for human A2780 cells. The class given is functional.

Take `COc1ccc2c(/C=C(\C)C(=O)c3cc(OC)c(OC)c(OC)c3)c[nH]c2c1`: the half-life in data set [1] was determined as 2.62 h. The Activity in data set [2] came out at 1.78%; in data set [4], 8.38%; in data set [7] it was 33.4%. Further, the IC50 in data set [3] came to 5 nM; in data set [6], 3 nM. Besides, the selectivity ratio in data set [5] turned out to be 1890. Also, the “Ratio IC50” value in data set [8] amounted to 12.4.

The values are drawn from ChEMBL document CHEMBL3817728, “Synthesis, Evaluation, and Mechanism Study of Novel Indole-Chalcone Derivatives Exerting Effective Antitumor Activity Through Microtubule Destabilization in Vitro and in Vivo” (J Med Chem, 2016).
